“And” between values parts separate entries of the source, which are not always exact repeats. Equal entries are not always repeated.
Key:
[1] = system: HEK-293T; experiment: Multiplex assay against HEK293T; format: toxicity, cell-based; details: human, number of replicates 2
Summary of the method: (§1)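 Phenotypes for tubulin, mitochondrial mass and membrane permeability are expressed as per cents of healthy-nucleus cells. Cells were stained live at seeding with Hoechst33342, BioTracker Green Microtubule Cytoskeleton Dye, MitoTracker Red and Annexin V Alexa Fluor 680, then imaged after compound addition on a CQ1 microscope at 37°C and 5% CO2. Machine-learning gating in CellPathfinder separated Hoechst high-intensity objects from normal cells, divided normal cells by nuclear state (healthy, pyknosed, fragmented) and divided pyknosed cells into mitotic or apoptotic.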

[2] = system: U2OS; experiment: Multiplex assay against U2OS; format: toxicity, cell-based; details: human, number of replicates 2; summary of the method: as §1
[3] = 12 h, 1 µM, compound concentration 1 uM
[4] = 12 h, 10 µM, compound concentration 10 uM
[5] = 24 h, 1 µM, compound concentration 1 uM
[6] = 24 h, 10 µM, compound concentration 10 uM
[7] = 48 h, 1 µM, compound concentration 1 uM
[8] = 48 h, 10 µM, compound concentration 10 uM

C[C@@H](OC[C@@]1(c2ccccc2)CC[C@]2(CCC(=O)N2)CN1)c1cc(C(F)(F)F)cc(C(F)(F)F)c1 [ROLAPITANT]
Population Apoptotic (%) [1, 3]: 57% and 49%
Population Fragmented Nuclei (%) [1, 3]: 6% and 4%
Population Healthy Nuclei (%) [1, 3]: 72% and 81%
Population Hoechst High Intensity Objects (%) [1, 3]: 7% and 8%
Population Membrane Permeable-Phenotype (%) [1, 3]: 5% and 3%
Population Mitochondria Different-Phenotype (%) [1, 3]: 25% and 28%
Population Mitotic Cells (%) [1, 3]: 42% and 50%
Population Normal (%) [1, 3]: 92% and 91%
Population Pyknosed Nuclei (%) [1, 3]: 21% and 14%
Population Tubulin-Different-Phenotype (%) [1, 3]: 66% and 80%
Total Cell Count [1, 3]: 453 and 616
Population Apoptotic (%) [1, 4]: 56% and 70%
Population Fragmented Nuclei (%) [1, 4]: 4%
Population Healthy Nuclei (%) [1, 4]: 80% and 77%
Population Hoechst High Intensity Objects (%) [1, 4]: 11% and 6%
Population Membrane Permeable-Phenotype (%) [1, 4]: 4% and 2%
Population Mitochondria Different-Phenotype (%) [1, 4]: 35% and 40%
Population Mitotic Cells (%) [1, 4]: 44% and 29%
Population Normal (%) [1, 4]: 88% and 93%
Population Pyknosed Nuclei (%) [1, 4]: 15% and 17%
Population Tubulin-Different-Phenotype (%) [1, 4]: 81% and 86%
Total Cell Count [1, 4]: 563 and 415
Population Apoptotic (%) [1, 5]: 63% and 53%
Population Fragmented Nuclei (%) [1, 5]: 8% and 6%
Population Healthy Nuclei (%) [1, 5]: 75% and 80%
Population Hoechst High Intensity Objects (%) [1, 5]: 6% and 9%
Population Membrane Permeable-Phenotype (%) [1, 5]: 3% and 2%
Population Mitochondria Different-Phenotype (%) [1, 5]: 12% and 13%
Population Mitotic Cells (%) [1, 5]: 36% and 46%
Population Normal (%) [1, 5]: 93% and 90%
Population Pyknosed Nuclei (%) [1, 5]: 15% and 12%
Population Tubulin-Different-Phenotype (%) [1, 5]: 51% and 61%
Total Cell Count [1, 5]: 631 and 823
Population Apoptotic (%) [1, 6]: 61%
Population Fragmented Nuclei (%) [1, 6]: 7%
Population Healthy Nuclei (%) [1, 6]: 81% and 77%
Population Hoechst High Intensity Objects (%) [1, 6]: 12% and 9%
Population Membrane Permeable-Phenotype (%) [1, 6]: 3%
Population Mitochondria Different-Phenotype (%) [1, 6]: 21% and 27%
Population Mitotic Cells (%) [1, 6]: 38%
Population Normal (%) [1, 6]: 87% and 90%
Population Pyknosed Nuclei (%) [1, 6]: 11% and 15%
Population Tubulin-Different-Phenotype (%) [1, 6]: 70% and 69%
Total Cell Count [1, 6]: 730 and 604
Population Apoptotic (%) [1, 7]: 35% and 28%
Population Fragmented Nuclei (%) [1, 7]: 12% and 11%
Population Healthy Nuclei (%) [1, 7]: 82% and 83%
Population Hoechst High Intensity Objects (%) [1, 7]: 8% and 11%
Population Membrane Permeable-Phenotype (%) [1, 7]: 5% and 3%
Population Mitochondria Different-Phenotype (%) [1, 7]: 1% and 2%
Population Mitotic Cells (%) [1, 7]: 64% and 71%
Population Normal (%) [1, 7]: 91% and 88%
Population Pyknosed Nuclei (%) [1, 7]: 4% and 5%
Population Tubulin-Different-Phenotype (%) [1, 7]: 23% and 39%
Total Cell Count [1, 7]: 1671
Population Apoptotic (%) [1, 8]: 50% and 48%
Population Fragmented Nuclei (%) [1, 8]: 11% and 8%
Population Healthy Nuclei (%) [1, 8]: 83% and 84%
Population Hoechst High Intensity Objects (%) [1, 8]: 9%
Population Membrane Permeable-Phenotype (%) [1, 8]: 6% and 3%
Population Mitochondria Different-Phenotype (%) [1, 8]: 4% and 11%
Population Mitotic Cells (%) [1, 8]: 49% and 51%
Population Normal (%) [1, 8]: 90%
Population Pyknosed Nuclei (%) [1, 8]: 5% and 7%
Population Tubulin-Different-Phenotype (%) [1, 8]: 53% and 48%
Total Cell Count [1, 8]: 1126 and 904
Population Apoptotic (%) [2, 3]: 20% and 40%
Population Fragmented Nuclei (%) [2, 3]: 11% and 3%
Population Healthy Nuclei (%) [2, 3]: 73% and 86%
Population Hoechst High Intensity Objects (%) [2, 3]: 0%
Population Membrane Permeable-Phenotype (%) [2, 3]: 4% and 1%
Population Mitochondria Different-Phenotype (%) [2, 3]: 0%
Population Mitotic Cells (%) [2, 3]: 80% and 59%
Population Normal (%) [2, 3]: 100%
Population Pyknosed Nuclei (%) [2, 3]: 14% and 9%
Population Tubulin-Different-Phenotype (%) [2, 3]: 76% and 86%
Population Apoptotic (%) [2, 4]: 37% and 50%
Population Healthy Nuclei (%) [2, 4]: 85% and 71%
Population Hoechst High Intensity Objects (%) [2, 4]: 0%
Population Membrane Permeable-Phenotype (%) [2, 4]: 1% and 5%
Population Mitochondria Different-Phenotype (%) [2, 4]: 0% and 5%
Population Mitotic Cells (%) [2, 4]: 62% and 50%
Population Normal (%) [2, 4]: 99% and 100%
Population Pyknosed Nuclei (%) [2, 4]: 8% and 7%
Population Tubulin-Different-Phenotype (%) [2, 4]: 87% and 30%
Population Apoptotic (%) [2, 5]: 100% and 52%
Population Fragmented Nuclei (%) [2, 5]: 7% and 2%
Population Healthy Nuclei (%) [2, 5]: 90% and 87%
Population Hoechst High Intensity Objects (%) [2, 5]: 0%
Population Membrane Permeable-Phenotype (%) [2, 5]: 0% and 1%
Population Mitochondria Different-Phenotype (%) [2, 5]: 0% and 1%
Population Normal (%) [2, 5]: 100%
Population Pyknosed Nuclei (%) [2, 5]: 2% and 9%
Population Tubulin-Different-Phenotype (%) [2, 5]: 77% and 90%
